These results are taken from ChEMBL document CHEMBL3585337, “Selective inhibition of prolyl 4-hydroxylases by bipyridinedicarboxylates” (Bioorg Med Chem, 2015).

As usually defined, the Ki is a dissociation constant, usually derived from enzyme kinetics or from competition with a known ligand. Usually IC50 stands for the concentration needed to halve the response being measured. One may read the inhibition as the relative decrease from the control value, in per cent. One may read the EC50 as the concentration that produces a half-maximal response.

Activity calls are given as the source filed them. The calls are words filed in the database; no cut-off is given here.

Experiment [1] can be described thus: Binding affinity to Fe(2) assessed as Fe(compound)2+/3 complex formation at 150 uM in Tris buffer at pH 7.8 at 30 degC. The method, boiled down: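 Assay buffer: 50 mM Tris-HCl pH 7.8, 1% w/v BSA, 100 µg/mL catalase, 2 mM sodium ascorbate, 100 µM AKG, 100 µM DTT, 50 µM FeSO4. Incubated at 30 °C with or without ligand (150 µM). Fe(ligand)3 2+ complex detected by UV–Vis spectrophotometry.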

The target of experiment [2] is T1, Prolyl 4-hydroxylase subunit alpha-1 (Homo sapiens, UniProt P13674). In words: Inhibition of human recombinant CP4H1 expressed in Escherichia coli Origami B(DE3) pre-incubated for 2 mins followed by alpha-ketoglutarate addition using dansylGlyProProGlyOEt substrate in Tris-HCl buffer at pH 7.8 at 30 degC by HPLC based Cheng-Prussoff equation method.
For experiment [3], the target named is T1, Prolyl 4-hydroxylase subunit alpha-1. In words: Inhibition of human recombinant CP4H1 expressed in Escherichia coli Origami B(DE3) pre-incubated for 2 mins followed by alpha-ketoglutarate addition using dansylGlyProProGlyOEt substrate in Tris-HCl buffer at pH 7.8 at 30 degC by HPLC method.
Experiment [4] has as its target Egl nine homolog 1 (Homo sapiens) (UniProt Q9GZT9). In words: Inhibition of N-terminal hexa-histidine tagged human PHD2 (181 to 426 amino acids) at 10 uM pre-incubated for 2 mins followed by alpha-ketoglutarate addition using HIF1alpha peptide (556 to 574 amino acids) and 50 uM FeSO4 by RP-HPLC method. The method, boiled down:
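5 µM NHis6-PHD2(181–426) in Tris-HCl pH 7.8 with 50 µM HIF-1α(556–574) peptide, 1 mg/mL BSA, 0.3 mg/mL catalase, 2 mM ascorbate, 1 mM DTT. Started with 35 µM α-ketoglutarate, 10 min at 30 °C, quenched by 60 s boiling. Conversion by C18 HPLC at 218 nm, relative to no-inhibitor control; three independent experiments.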

The nature of experiment [5]: Binding affinity to Fe(2) assessed as half maximal concentration required for binding 20 uM Fe(2) in pH 7.0 sodium phosphate buffer. In a few lines:
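Ligand at 3–500 µM in 10 mM sodium phosphate pH 7.0, started by adding freshly made FeSO4 (20 µM). Equilibrated 15 min, then absorbance read at complex λmax with the no-ligand blank subtracted. Absorbance plotted against log ligand, and Fe20-EC50 taken by sigmoidal non-linear regression. Triplicate; mean ± SE.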

Experiment [6] can be described thus: Inhibition of human collagen prolyl 4-hydroxylase.
Experiment [7] concerns the target T1, Prolyl 4-hydroxylase subunit alpha-1. The experiment is described as follows: Inhibition of human recombinant CP4H1 expressed in Escherichia coli Origami B(DE3) at 10 uM pre-incubated for 2 mins followed by alpha-ketoglutarate addition using dansylGlyProProGlyOEt substrate in Tris-HCl buffer at pH 7.8 at 30 degC by HPLC method.

Chain of Egl nine homolog 1 (Homo sapiens) (Q9GZT9 2-426 limits assumed): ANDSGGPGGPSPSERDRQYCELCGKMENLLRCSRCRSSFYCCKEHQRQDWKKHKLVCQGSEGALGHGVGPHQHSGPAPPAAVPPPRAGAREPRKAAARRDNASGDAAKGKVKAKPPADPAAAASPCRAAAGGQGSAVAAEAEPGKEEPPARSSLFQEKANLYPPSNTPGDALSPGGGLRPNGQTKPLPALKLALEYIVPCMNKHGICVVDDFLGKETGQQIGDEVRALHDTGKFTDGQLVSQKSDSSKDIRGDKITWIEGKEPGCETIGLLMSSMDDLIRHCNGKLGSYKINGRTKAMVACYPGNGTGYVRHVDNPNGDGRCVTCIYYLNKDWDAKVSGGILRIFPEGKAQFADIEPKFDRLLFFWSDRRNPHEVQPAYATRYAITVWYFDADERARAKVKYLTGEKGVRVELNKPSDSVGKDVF
T1 sequence (P13674 whole entry): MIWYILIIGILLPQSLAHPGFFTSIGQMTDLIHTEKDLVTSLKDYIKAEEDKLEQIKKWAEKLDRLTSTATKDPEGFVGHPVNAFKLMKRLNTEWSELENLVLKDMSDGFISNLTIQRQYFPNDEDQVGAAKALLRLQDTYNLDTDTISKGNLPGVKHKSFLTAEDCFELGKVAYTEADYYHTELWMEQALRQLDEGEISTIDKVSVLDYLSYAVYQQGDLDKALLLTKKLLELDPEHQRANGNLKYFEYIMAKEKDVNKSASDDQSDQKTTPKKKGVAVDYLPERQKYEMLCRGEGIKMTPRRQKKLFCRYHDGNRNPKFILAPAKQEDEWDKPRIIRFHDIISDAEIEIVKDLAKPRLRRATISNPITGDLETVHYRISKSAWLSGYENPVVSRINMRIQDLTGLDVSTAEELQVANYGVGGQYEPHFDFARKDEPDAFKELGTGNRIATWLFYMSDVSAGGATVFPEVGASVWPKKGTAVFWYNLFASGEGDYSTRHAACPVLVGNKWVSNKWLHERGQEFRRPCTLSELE

With `O=C(O)c1ccc(-c2ccc(C(=O)O)cn2)nc1`, the outcome in experiment [1] was Active. The Ki in experiment [2] amounted to 0.14 µM. In experiment [3], the IC50 was determined as 0.84 µM. In experiment [4], the inhibition result is “inactive”. Moreover, the EC50 in experiment [5] (read-out: EC50) stood at 112 µM.
Take `O=C(O)c1ccc(-c2cccc(C(=O)O)n2)nc1`: in experiment [4], the inhibition result is “inactive”. Besides, in experiment [5] (read-out: EC50), the EC50 was 27 µM.
Turning to `O=C(O)c1ccc(C(=O)O)nc1` [PYRIDINE-2,5-DICARBOXYLIC ACID], the figures for the Ki in experiment [2] and in experiment [6] were 2.6 µM and 0.8 µM, respectively. Besides, the concentration for half-maximal inhibition (IC50) in experiment [3] turned out to be 15 µM. The inhibition result in experiment [7] was “Active”. Also, in experiment [4], the inhibition entry was “inactive”.
On to `c1ccc(-c2ccccn2)nc1`, for which the outcome in experiment [1] was Active. Moreover, the inhibition result in experiment [7] was “inactive”. Further, the EC50 in experiment [5] (read-out: EC50) was determined as 43 µM.
Turning to `O=C(O)c1ccnc(-c2cc(C(=O)O)ccn2)c1`, the result in experiment [1] was Active. The inhibition entry in experiment [7] and in experiment [4] was “Active” each time. Further, the EC50 in experiment [5] (read-out: EC50) worked out at 38 µM.
`O=C(O)c1ccnc(-c2cccc(C(=O)O)n2)c1`: in experiment [4], the inhibition entry was “inactive”. Besides, the EC50 in experiment [5] (read-out: EC50) came to 26 µM.
Regarding `O=C(O)c1ccc(-c2cc(C(=O)O)ccn2)nc1`, the result in experiment [1] was Active. Also, the inhibition constant (Ki) in experiment [2] amounted to 0.2 µM. The concentration for half-maximal inhibition (IC50) in experiment [3] worked out at 1.2 µM. The inhibition in experiment [7] is > 90%. The inhibition result in experiment [4] is “Active”. Besides, the EC50 in experiment [5] (read-out: EC50) was found to be 78 µM.
Turning to `O=C(O)c1cccc(-c2cccc(C(=O)O)n2)n1`, the inhibition entry in experiment [4] is “inactive”. Besides, the EC50 result in experiment [5] is “Not Active”.
For the molecule `O=C(O)c1cccnc1-c1ncccc1C(=O)O`, the half-maximal effective concentration (EC50) result in experiment [5] was “Not Active”.
As for `O=C(O)c1ccnc(C(=O)O)c1`, in experiment [4], the inhibition result was “Active”.
On the same count and under the same terms, the same measure for `O=C(O)CNC(=O)C(=O)O`: “Active”.
